The source made the active and inactive calls. The rule behind the calls is not given here.
What was measured:
Drosophila [1] = experiment: Toxicity in wild-type Drosophila assessed as eclosion rate at 50 uM, po via food to female and male flies and measured in F1 generation flies after 15 days; format: organism-based; conditions: in vivo, 360 h, time 15 day
Summary of the method: (§1)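 Ten virgin female and male Oregon R+ flies crossed on food containing compound (1, 10, 50, 100 or 200 μM), held at 24 ± 1 °C; F1 generation followed 15 days; percent eclosion versus untreated controls; Dunnett's multiple comparisons.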

Drosophila [2] = experiment: Anti-cancer activity in Drosophila harboring UAS-Ras V12 mutant assessed as rescue of third instar larval lethality at 10 to 50 uM, po; format: functional, organism-based; conditions: dose 10-50 µM
Summary of the method: (§2)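 UAS-RasV12 glial glioblastoma model (repo-GAL4/UAS-RasV12) in Drosophila, with Oregon R+ wild-type flies as control. Flies reared at 24 ± 1 °C on standard corn food containing compound at 10 or 50 μM. Percent of animals at each developmental stage (third instar larva, pupa) scored. Significance by Tukey's multiple comparisons test.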

Drosophila [3] = experiment: Anti-cancer activity in Drosophila harboring UAS-Ras V12 mutant assessed as increase in early pupal developmental differentiation at 10 to 50 uM, po; format: functional, organism-based; conditions: dose 10-50 µM; summary of the method: as §2
Drosophila [4] = experiment: Anti-cancer activity in Drosophila harboring UAS-Ras V12 mutant assessed as improvement in pupal development at 10 uM, po; format: functional, organism-based; summary of the method: as §2
Drosophila [5] = experiment: Anti-cancer activity in Drosophila harboring UAS-Ras V12 mutant assessed as improvement in third instar larval survivability at 10 to 50 uM, po; format: functional, organism-based; conditions: dose 10-50 µM; summary of the method: as §2
Drosophila [6] = experiment: Toxicity in wild-type Drosophila assessed as eclosion rate at 1 uM, po via food to female and male flies and measured in F1 generation flies after 15 days; format: organism-based; conditions: in vivo, 360 h, time 15 day; summary of the method: as §1
Drosophila [7] = experiment: Toxicity in wild-type Drosophila assessed as eclosion rate at 10 uM, po via food to female and male flies and measured in F1 generation flies after 15 days; format: organism-based; conditions: in vivo, 360 h, time 15 day; summary of the method: as §1
[8] = Cmax in male Wistar rat at 10 mg/kg, po measured up to 24 hrs by HPLC analysis; format: ADME, organism-based; conditions: in vivo
Summary of the method: (§3)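 Overnight-fasted male Wistar rats, 200–250 g, single 10 mg kg−1 p.o. in 0.3% sodium CMC; blood at 0, 0.5, 1, 2, 4, 8, 16, 24 h into heparin tubes; plasma MeOH-extracted, HPLC (MeOH:H2O 85:15, 254 nm) against calibration curve; extravascular non-compartmental analysis; mean ± SD (n = 3).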

[9] = AUC (0 to 24 hrs) in male Wistar rat at 10 mg/kg, po measured up to 24 hrs by HPLC analysis; format: ADME, organism-based; conditions: in vivo
Summary of the method: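 Healthy male Wistar rats (200–250 g, n = 5), fasted overnight, given a single oral dose of 10 mg kg−1 in 0.3% sodium CMC. Blood collected under anaesthesia at 0, 0.5, 1, 2, 4, 8, 16 and 24 h into heparinized tubes. Plasma extracted with MeOH and analysed by HPLC (MeOH:H2O 85:15, detection at 254 nm) against a standard calibration curve. Parameters from a non-compartmental extravascular model.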

[10] = MRT in male Wistar rat at 10 mg/kg, po measured up to 24 hrs by HPLC analysis; format: ADME, organism-based; conditions: in vivo; summary of the method: as §3
COLO 205 = experiment: Cytotoxicity against human COLO 205 cells assessed as growth inhibition incubated for 48 hrs by SRB assay; conditions: COLO 205, 48 h
MIA PaCa-2 = experiment: Cytotoxicity against human MIA PaCa-2 cells assessed as growth inhibition incubated for 48 hrs by SRB assay; conditions: MIA PaCa-2, 48 h

With Clc1ccc(-c2nnc(CN3CCN(C(c4ccccc4)c4ccc(Cl)cc4)CC3)o2)cc1 (configuration not stated) the Activity (Drosophila [1]) was over 70%, the Activity (Drosophila [2]) was “Active” and the Activity (Drosophila [3]) was “Active”. The Activity (Drosophila [4]) was “Active”, the Activity (Drosophila [5]) was “Active” and the Activity (Drosophila [6]) was ~ 92%. For the same molecule, the Activity (Drosophila [7]) was ~ 84%, the Cmax [8] was 10300 ng/mL and the AUC [9] was 32.06 µg/mL/h. For the same molecule, the MRT [10] was 3.42 h, the GI50 (COLO 205) was 1220 nM and the GI50 (MIA PaCa-2) was 2320 nM.

— ChEMBL document CHEMBL6134766, “Design, synthesis, and evaluation of benzhydrylpiperazine-based novel dual COX-2/5-LOX inhibitors with anti-inflammatory and anti-cancer activity” (RSC Med Chem, 2025)
